The species named for assay [1] is Cavia porcellus. The assay can be described thus: Relative Potency(RP %) (EC50) was calculated by using smooth muscle contraction assay in guinea pig gallbladder with relative to Ac[Nle28,31]CCK(26-33)(EC50). The assay is classed as functional, Muscle tissue. An outline of the steps: (§1)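 Same isolated guinea pig tissue contraction set-up: 90 min equilibration, isometric force, increasing peptide concentrations with three washes at 5–15-min intervals, 100 nM carbachol control.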

Assay [2] is filed under the species Cavia porcellus. In words: Relative Potency(RP %) (EC50) was calculated by using smooth muscle contraction assay in guinea pig ileum with relative to Ac[Nle28,31]CCK(26-33)(EC50). In kind it is functional. In a few lines:
as §1

The target in assay [3] is Cholecystokinin receptor (Cavia porcellus). In words: In vitro smooth muscle contraction activity in guinea pig ileum consists of two or three CCK receptor subtypes.
Assay [4] addresses T1, Cholecystokinin receptor type A (Cavia porcellus, UniProt Q63931).
T1 sequence (Q63931 whole entry): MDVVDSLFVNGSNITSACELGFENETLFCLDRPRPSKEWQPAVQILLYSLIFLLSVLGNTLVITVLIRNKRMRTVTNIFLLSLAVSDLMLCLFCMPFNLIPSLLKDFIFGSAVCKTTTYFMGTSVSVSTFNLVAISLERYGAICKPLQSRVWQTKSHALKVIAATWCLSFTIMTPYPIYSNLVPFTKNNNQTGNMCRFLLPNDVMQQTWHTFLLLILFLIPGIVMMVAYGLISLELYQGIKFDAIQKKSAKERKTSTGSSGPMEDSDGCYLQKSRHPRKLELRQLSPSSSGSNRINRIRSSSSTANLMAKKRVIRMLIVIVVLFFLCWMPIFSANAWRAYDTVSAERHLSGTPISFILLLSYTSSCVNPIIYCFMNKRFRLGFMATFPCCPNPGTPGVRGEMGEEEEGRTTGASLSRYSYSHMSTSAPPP
In words: In vitro smooth muscle contraction activity in guinea pig gall bladder cholecystokinin type A receptor. In kind it is functional, tissue-based. An outline of the steps: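 Isolated guinea pig tissue strips, equilibrated 90 min with periodic tension readjustment and bath changes. Isometric force recorded. Cumulative-free concentration-response curves from increasing peptide concentrations, strips washed three times with 5–15-min intervals between doses. Carbachol test dose (100 nM) measured before, during and after as control. EC50 from curves; points in duplicate, mean ± SEM of at least three experiments.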

The species named for assay [5] is Cavia porcellus. The assay can be described thus: Relative Potency(RP %) (EC50) was calculated by using smooth muscle contraction assay in guinea pig stomach with relative to Ac[Nle28,31]CCK(26-33)(EC50). The assay is classed as functional, Muscle tissue. An outline of the steps: as §1
For assay [6], the target named is Gastrin/cholecystokinin type B receptor (Cavia porcellus). In words: In vitro smooth muscle contraction activity in guinea pig stomach consisting of CCK/gastrin receptor subtype.

pEC50: −log10 of the molar value. Where a SMILES comes first, the peptide text is derived from it. [ ]: non-standard residue; d: D form. sY = N[C@@H](Cc1ccc(OS(=O)(=O)O)cc1)C(=O)O; Nle = CCCC[C@H](N)C(=O)O

The term EC50 denotes the concentration that produces a half-maximal response. A lower EC50 goes with higher potency in that assay. The term pEC50 denotes the negative decadic logarithm of the EC50, by convention in mol/L. A higher pEC50 goes with a low EC50. Turning to `CCCC[C@H](NC(=O)[C@H](Cc1ccc(OS(=O)(=O)O)cc1)NC(=O)[C@H](CC(=O)O)NC(C)=O)C(=O)NCC(=O)N[C@@H](Cc1c[nH]c2ccccc12)C(=O)N(C)[C@@H](CCCC)C(=O)N[C@@H](CC(=O)O)C(=O)N[C@@H](Cc1ccccc1)C(N)=O`, the “Relative Potency” value was 6 in the assay filed under Cavia porcellus [1], 4 in the assay listed under Cavia porcellus [2] and 10 in the assay filed under Cavia porcellus [5]. In assay [3], the EC50 was 37 nM. Moreover, the negative-log EC50 (pEC50) was 7.70 in assay [4] and 6.85 in assay [6].

Compound `CCCC[C@H](NC(=O)[C@H](Cc1ccc(OS(=O)(=O)O)cc1)NC(=O)[C@H](CC(=O)O)NC(C)=O)C(=O)NCC(=O)N[C@@H](Cc1c[nH]c2ccccc12)C(=O)N[C@@H](CCCC)C(=O)N[C@@H](CC(=O)O)C(=O)N(C)[C@@H](Cc1ccccc1)C(N)=O` showed a negative-log EC50 (pEC50) in assay [4] of 8.52.

As for `CCCC[C@H](NC(=O)[C@H](Cc1ccc(OS(=O)(=O)O)cc1)NC(=O)[C@H](CC(=O)O)NC(C)=O)C(=O)NCC(=O)N(C)[C@@H](Cc1c[nH]c2ccccc12)C(=O)N[C@@H](CCCC)C(=O)N[C@@H](CC(=O)O)C(=O)N[C@@H](Cc1ccccc1)C(N)=O`, in assay [4], the pEC50 is 7.28.

In the case of `CCCC[C@H](NC(=O)[C@H](Cc1ccc(OS(=O)(=O)O)cc1)NC(=O)[C@H](CC(=O)O)NC(C)=O)C(=O)NCC(=O)N[C@@H](Cc1c[nH]c2ccccc12)C(=O)N[C@@H](CCCC)C(=O)N[C@@H](CC(=O)O)C(=O)N[C@@H](Cc1ccccc1)C(N)=O`, the negative logarithm of the EC50 (pEC50) in assay [4] was 8.92.

For `CCCC[C@H](NC(=O)[C@H](Cc1c[nH]c2ccccc12)NC(=O)CNC(=O)[C@H](CCCC)NC(=O)[C@H](Cc1ccc(OS(=O)(=O)O)cc1)N(C)C(=O)[C@H](CC(=O)O)NC(C)=O)C(=O)N[C@@H](CC(=O)O)C(=O)N[C@@H](Cc1ccccc1)C(N)=O`, the pEC50 in assay [4] was 8.85.

For the compound `CCCC[C@H](NC(=O)[C@H](Cc1ccc(OS(=O)(=O)O)cc1)NC(=O)[C@H](CC(=O)O)NC(C)=O)C(=O)NCC(=O)N[C@@H](Cc1c[nH]c2ccccc12)C(=O)N[C@@H](CCCC)C(=O)N(C)[C@@H](CC(=O)O)C(=O)N[C@@H](Cc1ccccc1)C(N)=O`, the pEC50 in assay [4] is 8.70.

In the case of `CCCC[C@H](NC(=O)[C@H](Cc1c[nH]c2ccccc12)NC(=O)CN(C)C(=O)[C@H](CCCC)NC(=O)[C@H](Cc1ccc(OS(=O)(=O)O)cc1)NC(=O)[C@H](CC(=O)O)NC(C)=O)C(=O)N[C@@H](CC(=O)O)C(=O)N[C@@H](Cc1ccccc1)C(N)=O`, the pEC50 in assay [4] is 10.00.

`CCCC[C@H](NC(=O)[C@H](Cc1c[nH]c2ccccc12)NC(=O)[C@@H]1CCCN1C(=O)[C@H](CCCC)NC(=O)[C@H](Cc1ccc(OS(=O)(=O)O)cc1)NC(=O)[C@H](CC(=O)O)NC(C)=O)C(=O)N[C@@H](CC(=O)O)C(=O)N[C@@H](Cc1ccccc1)C(N)=O` (Ac-D[sY][Nle]PW[Nle]DF-NH2): the “Relative Potency” value is 2 in the assay listed under Cavia porcellus [1], 1.3 in the assay filed under Cavia porcellus [2] and 25 in the assay filed under Cavia porcellus [5]. This compound yielded a 50% effective concentration (EC50) in assay [3] of 104 nM. The negative logarithm of the EC50 (pEC50) in assay [4] is 7.22; in assay [6], 7.27.

The record behind these values is ChEMBL document CHEMBL1125498, “N-methylated analogs of Ac[Nle28,31]CCK(26-33): synthesis, activity, and receptor selectivity” (J Med Chem, 1992).
